“And” between values parts separate entries of the source, which are not always exact repeats. Equal values may be shown once. “Also recorded” adds a separate entry of the source.
Assays:
[1] = system: patients with myelofibrosis; experiment: Splenic response by palpation; assay type: in vivo, human
In short: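 Spleen size was measured by palpation and response scored by IWG-MRT criteria. Assessments fell on Day 1 of Cycles 2, 3 and 4, then every 3 cycles, during daily oral dosing in continuous 28-day cycles. Analysis covered patients who completed ≥1 cycle and had baseline splenomegaly ≥5 cm.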

[2] = system: patients with myelofibrosis; experiment: Hemoglobin/platelet response and transfusion status; assay type: in vivo, human
In short: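 Oral test compound was given QD or BID in continuous 28-day cycles. Hematologic response was scored by IWG-MRT criteria on Day 1 of Cycles 2, 3 and 4, then every 3 cycles. Transfusion dependence was defined as ≥6 units packed red cells in any rolling 12-week interval. Patients without transfusion in the 12 weeks before entry were classed transfusion-free at baseline.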

[3] = system: patients with myelofibrosis; experiment: MF-associated symptoms; assay type: in vivo, human
In short: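 Symptoms were self-rated on the Myelofibrosis Symptom Assessment Form at baseline, on Day 1 of Cycles 2 and 4, then every 3 cycles, during daily oral dosing in 28-day cycles. Evaluable patients had ≥1 cycle treated and a baseline symptom score >2. Each symptom was scored for ≥50% reduction, with a subgroup of patients pretreated with a JAK2 inhibitor.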

[4] = system: patients with myelofibrosis; experiment: Bone marrow fibrosis grade; assay type: in vivo, human
In short: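 Adults with myelofibrosis took the oral test compound once or twice daily in continuous 28-day cycles. Bone marrow biopsies were taken at screening (within 28 days before first dose), on Day 1 of Cycle 4, then every 3 cycles, and read at each site. Fibrosis was graded 0–3 and categorized against baseline as improved ≥1 grade, stable, or worsened ≥1 grade.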

[5] = Plasma pharmacokinetics; assay type: in vivo, human
In short: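 Plasma was sampled on Days 1, 8 and 29: predose and ~0.5, 1, 2, 3, 4, 6 and 8 h after oral dosing, plus 24 h on Days 1 and 29. Test compound was measured by LC-MS/MS (LLOQ 1 ng/ml). For BID regimens, AUC0–24 was taken as twice AUC0–12. Analysis covered patients with ≥1 evaluable profile.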

[6] = system: JAK2^V617F allele burden; experiment: PD: JAK2V617F allele burden; assay type: in vivo, human
In short: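 JAK2 allele burden was sampled on Day 1 of Cycles 1, 2 and 4, then every 3 cycles, during continuous 28-day oral dosing. On-treatment values were compared with the predose baseline. Analysis covered patients with ≥1 dose, a baseline value and ≥1 evaluable post-baseline assessment.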

[7] = system: cytokines; experiment: PD: plasma biomarkers; assay type: in vivo, human
In short: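 Predose plasma was drawn on Day 1 of Cycles 1–4. Eighty-eight cytokines/proteins were quantified on a multiplexed HumanMAP v2.0 panel. Analysis covered patients with ≥1 dose, a baseline value and ≥1 evaluable post-baseline sample.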

[8] = system: JAK2; settings: cited from earlier work
[9] = system: JAK2^V617F-driven mouse model; settings: cited from earlier work
[10] = 36 evaluable patients, all cohorts
[11] = individual patient with BMF improvement after 3 cycles, 125 mg QD
[12] = individual patients with BMF improvement after 3 cycles, 300 mg QD
[13] = patients without BMF improvement after 3 cycles (n=19)
[14] = 21 patients, doses ⩾300 mg QD, following 4 cycles

C[C@H](Nc1cc(-c2cnn(C)c2)cc(Nc2cnccn2)n1)c1ccc(F)cc1 [NS-018]
Median (range) cycles to splenic reduction ⩾50% ([1]; 100 mg BID): 7.5 (3–12) cycles
Median (range) cycles to splenic reduction ⩾50% ([1]; 200 mg BID): 1 cycles
Median (range) cycles to splenic reduction ⩾50% ([1]; 200 mg QD): 3 cycles
Median (range) cycles to splenic reduction ⩾50% ([1]; 250 mg BID): 3 cycles
Median (range) cycles to splenic reduction ⩾50% ([1]; 300 mg BID): 1 cycles
Median (range) cycles to splenic reduction ⩾50% ([1]; 300 mg QD): 2 (1–8) cycles
Median (range) cycles to splenic reduction ⩾50% ([1]; 400 mg BID): 1.5 (1–2) cycles
Median (range) cycles to splenic reduction ⩾50% ([1]; 400 mg QD): 1 cycles
Patients achieving ⩾50% reduction in palpable spleen size [1, 10]: 56%
Patients with splenic reduction of 100% [1, 10]: 31%
Patients with 100% splenic reduction ([1]; JAK2^V617F-negative responders): 3 patients
Median duration of splenic response (range) ([1]; all cohorts): 5.5 (1–24) cycles
Median (range) cycles to splenic reduction ⩾50% ([1]; all dose cohorts): 1 (1–12) cycles
Patients achieving ⩾50% reduction in spleen size ([1]; baseline spleen >10 cm): 15 patients
Patients attaining 100% reduction in spleen size ([1]; baseline spleen ⩽10 cm): 5 patients
Patients achieving ⩾50% reduction in palpable spleen size ([1]; evaluable patients with prior JAK2 inhibitor treatment): 47%
Patients achieving ⩾50% reduction in palpable spleen size ([1]; evaluable patients with the JAK2^V617F mutation): 50%
Median (range) cycles to splenic reduction ⩾50% ([1]; prior JAK2 inhibitor treatment): 2 (1–12) cycles
Patients with 100% splenic reduction ([1]; responders with the JAK2^V617F mutation): 8 patients
Hemoglobin IWG-MRT clinical improvement ([2]; all cohorts): 4 patients
Hemoglobin improvement (⩾20 g/l increase) ([2]; all cohorts): 11 patients
Platelet IWG-MRT clinical improvement ([2]; all cohorts): 1 patients
Platelet improvement (100% increase) ([2]; all cohorts): 2 patients
Increase in Hb of ⩾20 g/l ([2]; individual patient with BMF improvement after 3 cycles, 75 mg QD): ✓ (not CI)
100% increase in Plt count [2, 11]: ✓ (CI)
Increase in Hb of ⩾20 g/l [2, 11]: ✓ (not CI)
Increase in Hb of ⩾20 g/l ([2]; individual patients with BMF improvement after 3 cycles, 300 mg BID): ✓ (CI)
100% increase in Plt count [2, 12]: ✓ (not CI)
Increase in Hb of ⩾20 g/l [2, 12]: ✓ (CI)
Increase in Hb of ⩾20 g/l ([2]; individual patients with BMF improvement after 3 cycles, 400 mg BID): ✓ (not CI)
Patients achieving transfusion independence ([2]; of the 10 patients transfusion dependent at baseline): 3 patients
Hemoglobin responses [2, 13]: 2 responses
Platelet responses [2, 13]: no platelet responses
Reductions in symptom scores achieved in at least some patients ([3]; all symptoms measured): up to 100%
Mean MF-SAF scores ([3]; by Week 4, all 8 assessed symptoms, total evaluable population): reductions in mean MF-SAF scores
Mean MF-SAF symptom score ([3]; patients with previous JAK2 inhibitor treatment): reduction in mean score for all symptoms
Patients with improvement of ⩾1 BMF grade ([4]; after 3 cycles, 30 evaluable patients): 37%
Patients with unchanged BMF grade ([4]; after Cycle 3, 30 evaluable patients): 53%
Patients with BMF worsening ([4]; at completion of Cycle 3, 30 evaluable patients): 10%
Duration of BMF grade change ([4]; individual patient, 75 mg QD): 3 cycles
Duration of BMF grade change ([4]; individual patient, 125 mg QD): 12 cycles
Duration of BMF grade change ([4]; individual patient, 250 mg BID): 2 cycles
Duration of BMF grade change ([4]; individual patient, 400 mg QD): 6 cycles
Duration of BMF grade change ([4]; individual patients, 300 mg BID): 2 cycles and 1 cycles
Duration of BMF grade change ([4]; individual patients, 300 mg QD): 3 cycles and 39 cycles and 9 cycles
Duration of BMF grade change ([4]; individual patients, 400 mg BID): 1 cycles and 12 cycles
Patients with BMF improvement maintained for >12 weeks ([4]; of the 11 improved after 3 cycles): 5 patients
Patients achieving BMF improvement from baseline later in the study ([4]; of those with unchanged BMF grade after Cycle 3): 6 patients
Time to maximum plasma concentration (Cmax) ([5]; Day 8, postdosing, all dose cohorts, oral): 1 to 2 h
Dose proportionality of systemic exposure ([5]; based on Cmax on Day 8): approximately dose proportional
Drug accumulation with multiple dosing ([5]; exposure Days 8 vs 29): did not accumulate; also recorded: no evidence of drug accumulation
half-life ([5]; human, plasma, po): 2 to 5 h
JAK2^V617F allele burden during treatment ([6]; JAK2^V617F-positive patients): largely unchanged; also recorded: remained similar to the baseline value in almost all patients
Patients with decrease in allele burden of ⩾25% ([6]; at Cycle 7 in one and Cycle 16 in the other): 2 patients
B2M, CRP, IL-18, myeloperoxidase and TNFR2 plasma levels [7, 14]: Dose-dependent downregulation
Erythropoietin, leptin and eotaxin-1 plasma levels [7, 14]: dose-dependent upregulation
Tumor necrosis factor-α and IL-6 levels ([7]; after 4 weeks of treatment): unchanged
Selectivity for JAK2 over JAK1 [8]: specificity of this agent for JAK2 over JAK1
Median inhibitory concentration ([8]; in vitro kinase assay): subnanomolar range
Splenomegaly ([9]; JAK2^V617F-driven mouse model): reduced splenomegaly
Leukocytosis, BMF and survival ([9]; murine model): Improvements
Peripheral blood erythrocyte or platelet counts ([9]; murine model): without reducing

— paper PMC5292677 (Leukemia, 2016)
